Screening results deposited in PubChem by several laboratories.
TRPN1 ag: activates the zebrafish TRPN1 channel; activation, % at 3 µM; 220,000 tested, 0.18% active; AID 1424; HEK293 zebrafish TRPN1-YFP, Fluo-8 calcium fluorescence; 100% = response to 87 µM carbachol;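 active means activation above its plate's cutoff, the mean activation of test wells on that plate plus 3 SD, cut at about 19% in these data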;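 further: 0% = DMSO alone and 100% = 87 µM carbachol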
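Assay system: Zebrafish TRPN1-YFP in HEK293 cells | Incubation: Dye loading 1 h at 37 °C, then 30 min room temperature | Measured by: Kinetic Fluo-8 fluorescence, ex 470-495, em 515-575 nm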
TAAR1 agonist: agonists of human TAAR1; Q96RJ0; CHO RD-HGA16 TAAR1, Fluo-8 calcium fluorescence; vehicle wells 0%, saturating PEA agonist 100%; activation, % at 3 µM; 360,000 tested, 0.99% active; AID 624467;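 active means activation above the mean activation of all test compounds in the run plus 3 SD, cut at about 38% in these data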
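Test system: RD-HGA16 (CHO) cells co-expressing Gα16 and hTAAR1 | Doses: Single dose, 3 µM | Schedule: 17-24 h seeding, 75 min 37 °C dye, 30 min RT | Evaluation: % activation from peak over basal fluorescence ratio, DMSO-to-PEA scaled | Technique: Kinetic Fluo-8 calcium fluorescence | Benchmarks: Low control DMSO, high control PEA (EC100)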
TAAR1 antagonist: antagonists of human TAAR1. CHO RD-HGA16 TAAR1, Fluo-8 calcium fluorescence, antagonist. 360,000 tested, 1.5% active. inhibition, % at 3 µM. Q96RJ0;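 active means inhibition above a per-plate cutoff, the mean inhibition of test compounds on that plate plus 3 SD, cut at about 49% in these data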;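 further: 0% = DMSO plus EC80 beta-PEA response and 100% = DMSO alone without agonist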
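Assay system: CHO-derived RD-HGA16 cells stably expressing human TAAR1 plus Gα16. Timing: 140 s kinetic read after compound, 140 s after agonist. Technique: kinetic Fluo-8 calcium fluorescence measurement. Measure: % inhibition of agonist calcium response.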
TRPML3 agonist: human mucolipin-3 channel agonism; Q8TDD5; HEK293 TRPML3-YFP, Fluo-8 calcium fluorescence; 100% = the carbachol control signal; activation, % at 3 µM; 220,000 tested, 0.29% active; AID 1448;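 active means activation above its plate's cutoff, the mean activation of the plate's test wells plus 3 SD, cut at about 12% in these data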;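 further: 0% = DMSO only wells and 100% = carbachol wells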
Target sequence (Q8TDD5 whole entry, looked up): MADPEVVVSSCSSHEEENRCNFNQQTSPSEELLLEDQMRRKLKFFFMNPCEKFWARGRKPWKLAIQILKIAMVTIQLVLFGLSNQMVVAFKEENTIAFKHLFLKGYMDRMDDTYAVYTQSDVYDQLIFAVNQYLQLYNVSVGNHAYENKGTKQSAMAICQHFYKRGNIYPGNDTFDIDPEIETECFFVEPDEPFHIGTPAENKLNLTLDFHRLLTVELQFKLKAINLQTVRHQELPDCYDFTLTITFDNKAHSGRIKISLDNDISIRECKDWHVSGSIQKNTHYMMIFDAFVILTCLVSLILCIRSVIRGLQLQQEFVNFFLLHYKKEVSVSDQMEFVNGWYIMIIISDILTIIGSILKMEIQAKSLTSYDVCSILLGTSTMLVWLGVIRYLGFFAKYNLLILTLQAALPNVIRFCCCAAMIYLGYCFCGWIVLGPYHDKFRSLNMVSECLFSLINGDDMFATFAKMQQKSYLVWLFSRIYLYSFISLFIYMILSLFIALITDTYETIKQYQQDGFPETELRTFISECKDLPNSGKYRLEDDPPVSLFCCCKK
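Test system – HEK293 line with stable expression of human TRPML3-YFP channel · Control set – carbachol 87 µM final as high control (100%), DMSO as low control (0%) · Signal – Fluo-8 calcium dye fluorescence, ex 470-495, em 515-575 nm · Incubation – 1-h 37 °C dye load, 5-s basal, 120-s post-compound reads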
LANA-H2A inh: blocks KSHV LANA binding to histone H2A/H2B; cell-free LANA-H2A/H2B peptide, fluorescence polarization; inhibition, % (concentration not given with the values); 320,000 tested, 0.6% active; AID 2629; in the data active means inhibition mostly above about 10%, no sharp cut-off; inactive means mostly below about 6.7%
GPR7 antag: blocks human GPR7 receptor signaling | GPR7-expressing cells, fluorescence antagonist assay | P48145 | inhibition, % at 4.4 µM | 290,000 tested, 1.1% active; in the data active means inhibition above about 16%, passing the limit was not always enough;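 further: cells stimulated with the agonist NPW; 0% = agonist with vehicle and 100% = vehicle without agonist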
nonsel antag count: counter-screen for TAAR1 antagonists: nonselective antagonists; inhibition, % at 3 µM; shares compounds with TAAR1 antagonist; 2,400 tested, 77% active; counterscreen cell line, calcium fluorescence, antagonist mode; in the data active means inhibition above about 22%;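 further: CHO-Ga16 host cells stimulated with ATP at an EC80 level; 0% = agonist EC80 plus vehicle and 100% = vehicle without agonist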
TAAR1 antag conf: confirmation of human TAAR1 antagonists; shares compounds with TAAR1 antagonist; TAAR1-expressing cells, fluorescence antagonist read-out; inhibition, % at 3 µM; 2,400 tested, 40% active; AID 651785; in the data active means inhibition above about 49%;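 further: CHO-Ga16 host cells challenged with agonist PEA near its EC80; 0% = agonist at EC80 plus vehicle and 100% = vehicle with no agonist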
Ga16 nonsel ag: counter-screen for TAAR1 antagonists: nonselective Ga16 agonists; activation, % at 3 µM; shares compounds with TAAR1 antagonist; 2,400 tested, 18% active; AID 651953; Ga16-expressing cells, calcium fluorescence, agonist counterscreen; in the data active means activation above about 12%;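 further: 0% = vehicle wells and 100% = saturating stimulus response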
TAAR1 ag counter: activates human TAAR1 in antagonist counter-screen | 2,400 tested, 2% active | shares compounds with TAAR1 antagonist | hTAAR1 cell line, fluorescence activation, agonist mode | activation, % at 3 µM | AID 651955; in the data active means activation above about 37%;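 further: CHO cells stably expressing TAAR1 with calcium dye readout; 0% = DMSO vehicle and 100% = full agonist response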
An asterisk follows results filed as active. A selection: hits, their analogues and other compounds. The true share with any hit is near 3.4%.

How did COc1ccc(N(CC(=O)NCc2cccnc2)S(=O)(=O)c2ccccc2)c(OC)c1 do in these assays?
TAAR1 agonist: 7.7; TAAR1 antagonist: 19.2; LANA-H2A inh: 4.1

What do the screens show for `COCCN(CC(=O)Nc1cccc(C)c1C)C(=O)C1(c2ccccc2)CC1`?
TAAR1 agonist: 0.6; TAAR1 antagonist: -3.9; LANA-H2A inh: 0.0

Results for COc1ccc(-c2csc(N3CCN(c4cc(C)nc5ccccc45)CC3)n2)cc1OC ?
TRPN1 ag: 0.2; TAAR1 agonist: 7.2; TAAR1 antagonist: 59.9*; TRPML3 agonist: -1.1; LANA-H2A inh: -4.3; GPR7 antag: 1.9; nonsel antag count: 26.6*; TAAR1 antag conf: 42.5; Ga16 nonsel ag: 6.1; TAAR1 ag counter: 6.7

How did CCOC(=O)C1=CCN(S(=O)(=O)c2ccc(Br)cc2)C1c1ccc(Br)cc1 (centres undefined) do in these assays?
TAAR1 agonist: -0.3; TAAR1 antagonist: -3.6

Results for O=C(C(=O)N1CCN(S(=O)(=O)c2cccc(C(F)(F)F)c2)CC1)c1cccc(C(F)(F)F)c1 ?
TAAR1 agonist: 0.8; TAAR1 antagonist: -18.6

Results for C=CCN1C(=O)CSc2ccc(C(=O)NCCC3=CCCCC3)cc21 ?
TRPN1 ag: 0.5; TAAR1 agonist: 19.8; TAAR1 antagonist: 54.7*; TRPML3 agonist: -0.1; LANA-H2A inh: -7.3; GPR7 antag: -3.0; nonsel antag count: 37.8*; TAAR1 antag conf: 49.7*; Ga16 nonsel ag: 14.2*; TAAR1 ag counter: 10.9

Results for CC(Sc1nnnn1C1CC1)C(=O)Nc1cccc(S(=O)(=O)N2CCOCC2)c1 (centres undefined) ?
TAAR1 agonist: 2.0; TAAR1 antagonist: -20.1

Results for COc1ccc(NC(=O)c2ccc(-c3ccccc3)cc2)cc1S(=O)(=O)N1CCOCC1 ?
TRPN1 ag: 2.4; TAAR1 agonist: 16.4; TAAR1 antagonist: 86.5*; TRPML3 agonist: 1.2; LANA-H2A inh: -4.2; GPR7 antag: 0.0; nonsel antag count: 47.4*; TAAR1 antag conf: 60.9*; Ga16 nonsel ag: 14.0*; TAAR1 ag counter: 8.9

Results for CCCCOCC1CN(CCCC)S(=O)(=O)c2c(cccc2N2CCCCC2)O1 (centres undefined) ?
TAAR1 agonist: -0.7; TAAR1 antagonist: -15.8

How did Cc1ccc(S(=O)(=O)NN=CC2(c3ccccc3)CC2)cc1 do in these assays?
TAAR1 agonist: 1.6; TAAR1 antagonist: -17.3

How did C=CCN1C[C@H](COC(=O)c2cccc(C)c2)Oc2cccc(F)c2S1(=O)=O do in these assays?
TAAR1 agonist: 1.3; TAAR1 antagonist: 49.1*; nonsel antag count: 38.0*; TAAR1 antag conf: 49.6*; Ga16 nonsel ag: 7.3; TAAR1 ag counter: 6.2

Results for CCN(CC(=O)Nc1c(C(=O)OC)[nH]c2ccc(Cl)cc12)c1ccc2c(c1)OCO2 ?
TRPN1 ag: -0.3; TAAR1 agonist: 6.0; TAAR1 antagonist: 59.7*; TRPML3 agonist: 0.8; LANA-H2A inh: -1.5; GPR7 antag: -2.8; nonsel antag count: 27.2*; TAAR1 antag conf: 36.6; Ga16 nonsel ag: 4.7; TAAR1 ag counter: 3.4

How did COc1ccc(O)c(/C=N/NC(=S)NCCc2ccccc2)c1 do in these assays?
TAAR1 agonist: 21.6; TAAR1 antagonist: 53.9*; LANA-H2A inh: -4.9; GPR7 antag: -21.1; nonsel antag count: 27.1*; TAAR1 antag conf: 56.5*; Ga16 nonsel ag: 14.8*; TAAR1 ag counter: 43.9*

How did CCC[C@@H](NS(=O)(=O)c1ccc(C)cc1)C(=O)Oc1ccc2c3c(c(=O)oc2c1)CCC3 do in these assays?
TRPN1 ag: 1.3; TAAR1 agonist: 8.2; TAAR1 antagonist: 90.4*; TRPML3 agonist: 0.2; LANA-H2A inh: 0.2; GPR7 antag: -9.8; nonsel antag count: 46.6*; TAAR1 antag conf: 70.3*; Ga16 nonsel ag: 10.7; TAAR1 ag counter: 10.4

How did COc1ccccc1N1CCN(C(=O)c2oc3c(c2C)C(=O)CC(C)(C)C3)CC1 do in these assays?
TAAR1 agonist: 13.8; TAAR1 antagonist: 74.9*; LANA-H2A inh: 0.9; GPR7 antag: 3.3; nonsel antag count: 32.3*; TAAR1 antag conf: 56.2*; Ga16 nonsel ag: 11.0; TAAR1 ag counter: 11.0

How did O=C1S/C(=C/c2ccc(N3CCOCC3)o2)C(=O)N1Cc1ccc(F)cc1 do in these assays?
TRPN1 ag: 1.5; TAAR1 agonist: 14.1; TAAR1 antagonist: 4.8; TRPML3 agonist: 1.6; LANA-H2A inh: -1.4; GPR7 antag: -18.2

How did COc1ccc(NC(=O)N(C)C[C@H]2OCc3cnnn3CCCC(=O)N([C@H](C)CO)C[C@@H]2C)c(OC)c1 do in these assays?
TAAR1 agonist: -0.1; TAAR1 antagonist: 7.0

How did COc1ccc(CN2CCNC(=O)C2CC(=O)N2CCc3ccccc3C2)c(OC)c1 (centres undefined) do in these assays?
TRPN1 ag: -2.2; TAAR1 agonist: 17.3; TAAR1 antagonist: -7.3; TRPML3 agonist: -0.3; LANA-H2A inh: -2.0; GPR7 antag: 7.1

What do the screens show for `O=C(c1cccc(C(=O)N2CCN(c3ccccc3F)CC2)c1)N1CCN(c2ccccc2F)CC1`?
TRPN1 ag: 0.0; TAAR1 agonist: 10.6; TAAR1 antagonist: 67.8*; TRPML3 agonist: 0.5; LANA-H2A inh: 1.4; GPR7 antag: 3.5; nonsel antag count: 26.5*; TAAR1 antag conf: 36.1; Ga16 nonsel ag: 9.2; TAAR1 ag counter: 4.6

How did COc1cc(NC(=O)COc2ccccc2Cl)ccc1NC(=O)c1cccs1 do in these assays?
TAAR1 agonist: 8.4; TAAR1 antagonist: 57.0*; LANA-H2A inh: -2.1; GPR7 antag: -16.1; nonsel antag count: 23.6*; TAAR1 antag conf: 43.0; Ga16 nonsel ag: 5.1; TAAR1 ag counter: 5.8
